From ChEMBL document CHEMBL1799933, “Discovery of a selective allosteric M1 receptor modulator with suitable development properties based on a quinolizidinone carboxylic acid scaffold” (J Med Chem, 2011)
Substitutions are numbered along the chain they refer to. Activity calls are given as the source filed them. The rule behind the calls is not given here.

Tests used:
[1] = Plasma protein binding in rat serum by equilibrium dialysis method; format: ADME, cell-free; conditions: read-out: PPB (converted)
Outline: (§1)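 Protein binding measured by equilibrium dialysis against rat or human serum.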

[2] = Plasma protein binding in human serum by equilibrium dialysis method; format: ADME, cell-free; conditions: read-out: PPB (converted); outline: as §1
[3] = Passive permeability of the compound at 5 uM; format: ADME; conditions: not told
Plasma = assay: Drug level in Sprague-Dawley rat plasma at 10 mg/kg, po; format: ADME, organism-based; design: dose 10 mg/kg, route oral; conditions: in vivo
Outline: (§2)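 Rats dosed orally at 10 mpk. Plasma, brain and CSF sampled at 2 h and concentrations determined by bioanalysis.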

Brain = assay: Drug level Sprague-Dawley rat brain at 10 mg/kg, po; format: ADME, organism-based; design: dose 10 mg/kg, route oral; conditions: in vivo, read-out: Drug uptake; outline: as §2
[4] = Lipophilicity, log P of the compound; format: physicochemical; conditions: octanol/water
[5] = Clearance in rat at 3 mg/kg, po and 1 mg/kg, iv; format: ADME, organism-based; conditions: in vivo
Outline: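 Rats (n = 2) dosed orally at 3 mg/kg and IV at 1 mg/kg. Interanimal variability under 20% for all values.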

[6] = Oral bioavailability in dog at 3 mg/kg; format: ADME, organism-based, Canis lupus familiaris; conditions: in vivo
Outline: (§3)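 Dog PK, n = 2 animals. Given orally at 3 mg/kg and intravenously at 1 mg/kg. Interanimal variability under 20% for all values.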

[7] = Half life in dog at 3 mg/kg, po and 1 mg/kg, iv; format: ADME, organism-based, Canis lupus familiaris; conditions: in vivo; outline: as §3
[8] = Clearance in dog at 3 mg/kg, po and 1 mg/kg, iv; format: ADME, organism-based, Canis lupus familiaris; conditions: in vivo; outline: as §3
[9] = Clearance in rhesus monkey; format: ADME, organism-based, Macaca mulatta; conditions: in vivo
[10] = Metabolic stability in dog NADPH-fortified hepatic microsomes assessed as oxidative metabolism; format: ADME, Canis lupus familiaris, Liver
Outline: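 Compound incubated with NADPH-fortified hepatic microsomes from rat, dog, monkey or human. Oxidative metabolism monitored.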

[11] = biological target: T1, Muscarinic acetylcholine receptor M1 (Homo sapiens) (UniProt P11229); assay: Agonist activity at human muscarinic M1 receptor expressed in CHONFAT cells assessed as increase in calcium mobilization at 10 uM preincubated for 4 mins measured after 1 hr by FLIPR assay; format: functional, cell-based
T1 sequence (whole entry): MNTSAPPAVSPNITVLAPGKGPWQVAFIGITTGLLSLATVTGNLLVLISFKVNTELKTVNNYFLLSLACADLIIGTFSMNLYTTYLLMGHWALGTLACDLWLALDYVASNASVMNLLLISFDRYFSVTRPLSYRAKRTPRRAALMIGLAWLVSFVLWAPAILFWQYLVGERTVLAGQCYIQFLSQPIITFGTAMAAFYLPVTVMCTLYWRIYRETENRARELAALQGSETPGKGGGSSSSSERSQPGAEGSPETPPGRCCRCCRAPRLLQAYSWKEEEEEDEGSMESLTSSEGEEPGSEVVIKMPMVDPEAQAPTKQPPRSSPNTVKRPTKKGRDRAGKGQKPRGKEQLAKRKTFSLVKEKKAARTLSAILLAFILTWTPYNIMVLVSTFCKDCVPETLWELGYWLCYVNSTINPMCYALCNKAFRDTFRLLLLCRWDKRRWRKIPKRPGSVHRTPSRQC

[12] = biological target: T2, Muscarinic acetylcholine receptor M4 (Homo sapiens) (UniProt P08173); assay: Agonist activity at human muscarinic M4 receptor expressed in CHONFAT cells assessed as increase in acetylcholine-induced calcium mobilization at 10 uM preincubated for 4 mins measured after 1 hr by FLIPR assay; format: functional, cell-based
T2 sequence (whole entry): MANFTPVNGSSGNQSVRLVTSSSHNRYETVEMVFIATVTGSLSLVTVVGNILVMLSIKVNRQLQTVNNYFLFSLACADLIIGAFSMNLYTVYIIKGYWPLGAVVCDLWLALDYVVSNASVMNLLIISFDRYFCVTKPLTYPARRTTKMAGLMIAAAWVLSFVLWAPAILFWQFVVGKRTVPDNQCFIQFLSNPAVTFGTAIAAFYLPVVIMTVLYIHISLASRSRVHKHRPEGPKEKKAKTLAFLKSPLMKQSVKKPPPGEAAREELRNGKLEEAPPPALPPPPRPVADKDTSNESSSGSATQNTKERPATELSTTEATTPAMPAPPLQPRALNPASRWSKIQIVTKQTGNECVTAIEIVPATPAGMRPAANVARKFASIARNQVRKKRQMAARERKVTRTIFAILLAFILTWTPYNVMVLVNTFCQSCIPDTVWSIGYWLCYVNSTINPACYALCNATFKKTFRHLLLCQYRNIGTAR
Outline: (§4)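 CHO-NFAT cells expressing the named muscarinic receptor (human M1–M4; rhesus, dog or rat M1 in CHO-K1) were plated at 25,000 cells/well and grown overnight at 37 °C, 6% CO2. Cells were loaded with 1 μM Fluo-4AM for 1 h, washed, and preincubated 4 min with serially diluted compound (final DMSO 0.67%). They were then stimulated 4 min with an EC20 of ACh, and Ca2+ flux was read by FLIPR384.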

[13] = biological target: Voltage-gated inwardly rectifying potassium channel KCNH2 (Homo sapiens, UniProt Q12809); assay: Inhibition of human ERG
Voltage-gated inwardly rectifying potassium channel KCNH2, sequence (Q12809 whole entry): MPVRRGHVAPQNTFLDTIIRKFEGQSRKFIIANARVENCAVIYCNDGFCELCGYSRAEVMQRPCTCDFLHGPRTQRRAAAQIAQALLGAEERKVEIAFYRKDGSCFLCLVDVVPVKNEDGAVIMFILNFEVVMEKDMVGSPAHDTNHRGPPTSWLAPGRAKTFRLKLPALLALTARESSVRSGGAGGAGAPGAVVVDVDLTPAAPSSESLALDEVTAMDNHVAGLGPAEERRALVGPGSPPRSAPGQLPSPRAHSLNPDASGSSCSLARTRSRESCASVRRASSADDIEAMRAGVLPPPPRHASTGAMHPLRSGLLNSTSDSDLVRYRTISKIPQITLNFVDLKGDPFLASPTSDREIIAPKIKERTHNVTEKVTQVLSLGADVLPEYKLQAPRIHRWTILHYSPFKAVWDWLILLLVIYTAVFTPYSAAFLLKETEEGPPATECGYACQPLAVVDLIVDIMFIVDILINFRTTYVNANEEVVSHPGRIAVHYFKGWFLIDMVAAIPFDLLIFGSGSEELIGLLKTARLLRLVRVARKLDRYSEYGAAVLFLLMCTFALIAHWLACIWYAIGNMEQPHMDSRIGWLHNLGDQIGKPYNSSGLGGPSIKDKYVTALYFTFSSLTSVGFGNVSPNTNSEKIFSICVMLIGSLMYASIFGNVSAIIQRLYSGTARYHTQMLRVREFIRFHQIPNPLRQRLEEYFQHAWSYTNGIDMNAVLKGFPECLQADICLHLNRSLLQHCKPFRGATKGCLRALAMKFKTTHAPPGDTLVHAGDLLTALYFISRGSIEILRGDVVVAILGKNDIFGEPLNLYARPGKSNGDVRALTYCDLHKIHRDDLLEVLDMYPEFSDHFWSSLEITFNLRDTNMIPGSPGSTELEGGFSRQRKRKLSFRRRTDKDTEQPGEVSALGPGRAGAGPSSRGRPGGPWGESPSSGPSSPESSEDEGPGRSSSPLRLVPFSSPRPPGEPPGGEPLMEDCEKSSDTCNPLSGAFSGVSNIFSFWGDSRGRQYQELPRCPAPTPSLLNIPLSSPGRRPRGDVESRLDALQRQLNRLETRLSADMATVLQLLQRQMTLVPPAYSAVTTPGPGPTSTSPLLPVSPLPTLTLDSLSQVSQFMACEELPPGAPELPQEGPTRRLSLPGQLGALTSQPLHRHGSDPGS

[14] = Agonist activity at dog muscarinic M1 receptor expressed in CHOK1 cells assessed as potentiation of acetylcholine-induced calcium mobilization preincubated for 4 mins measured after 1 hr by FLIPR assay; format: functional, Canis lupus familiaris, CHO-K1; outline: as §4
[15] = biological target: T3, Muscarinic acetylcholine receptor M1 (Macaca mulatta) (UniProt P56489); assay: Agonist activity at rhesus monkey muscarinic M1 receptor expressed in CHOK1 cells assessed as potentiation of acetylcholine-induced calcium mobilization preincubated for 4 mins measured after 1 hr by FLIPR assay; format: functional, cell-based; conditions: CHO-K1; outline: as §4
T3 sequence (whole entry): T1 sequence (whole entry) with A265P, E277D

Mus musculus = assay: Antiamnesic activity against scopolamine-induced dementia in ip dosed B6SJL mouse assessed as increase in freezing behavior after 24 hrs; format: functional, organism-based
Outline: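 Male B6SJL mice, 10 weeks old and naive (n = 12–16/group), were given compound IP in 5% beta-cyclodextrin and/or scopolamine 0.3 mg/kg in 0.9% saline 30 min before training. Training was 2 tone (3 kHz, 85 dB, 30 s)–footshock (0.5 mA, 1 s) pairings 2 min apart. Freezing in the same chamber was video-scored 24 h later.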

Compound: N#CC1(c2ccccn2)CCN(Cc2cc(C(=O)O)c(=O)n3ccccc23)CC1 [MSD-M1PAM]
- fraction unbound [1]: 0.318
- fraction unbound [2]: 0.291
- Papp at 5 µM [3]: 18 ×10⁻⁶ cm/s
- concentration (Plasma): 1480 nM
- concentration (Brain): 306 nM
- logP [4]: 0.15
- clearance [5]: 13.5 mL/min/kg
- bioavailability [6]: 62%
- half-life [7]: 4.4 h
- clearance [8]: 7.4 mL/min/kg
- clearance [9]: 17 mL/min/kg
- Stability [10]: Stable
- Activity [11]: Active
- Activity [12]: inactive
- IC50 [13]: > 30 µM
- IP [14]: 100 nM
- IP [15]: 49 nM
- Activity (Mus musculus): Dose-dependent effect
